In ChEMBL document CHEMBL1795310, “Novel agmatine and agmatine-like peptidomimetic inhibitors of the West Nile virus NS2B/NS3 serine protease” (Eur J Med Chem, 2011):
The source made the active and inactive calls. The rule behind the calls is not given here.

Columns and labels:
[1] = Inhibition of West Nile virus NS2B-NS3 serine protease preincubated for 1 hr before addition of Pyr-RTKR-AMC fluorogenic substrate by measuring fluorescence every 45 seconds for 1 hr by fluorescence assay
Summary of the method: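 WNV NS2B/NS3 protease (20 nM) preincubated with varying inhibitor concentrations 1 h at 25 °C in pH 8.0 buffer (10 mM Tris–HCl, 1 mM CHAPS, 20% v/v glycerol). Pyr-RTKR-AMC added to 20 μM final. Fluorescence (ex 355/em 460 nm) read at 37 °C every 45 s for 1 h. Duplicates. IC50 from sigmoidal fit of initial velocity vs log[inhibitor]. Nona-D-Arg-NH2 as positive control.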

[2] = Competitive inhibition of West Nile virus NS2B-NS3 serine protease assessed as rate of Pyr-RTKR-AMC hydrolysis every 45 seconds for 1 hr by Lineweaver-Burk plot analysis
Summary of the method: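 Inhibitor at 0, 5, 10, 20, 40 and 70 μM preincubated with protease (20 nM) 1 h at 25 °C, pH 8.0 (10 mM Tris–HCl, 1 mM CHAPS, 20% v/v glycerol). Pyr-RTKR-AMC then added at 10–500 μM (seven levels). Hydrolysis followed at 37 °C, ex 355/em 460 nm. Ki from non-linear regression with a competitive inhibition model, alongside a 1/V vs 1/S plot.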

[3] = target: Prothrombin (Homo sapiens) (UniProt P00734); assay: Inhibition of thrombin assessed as fluorescence intensity at 100 uM pretreated for 1 hr before substrate addition measured every 45 seconds for 1 hr
Summary of the method: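 Assay run with a commercial AFC thrombin kit. Thrombin (40 nM) incubated with inhibitor 1 h at 25 °C in kit reaction buffer, then AFC substrate added. Fluorescence (ex 380/em 500 nm) read at 25 °C. NAPAP served as positive control.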

| SMILES | IC50 [1] | Activity [3] | Ki [2] |
| --- | --- | --- | --- |
| N=C(N)NC[C@H]1CCN(C(=O)[C@H](CCCCN)NC(=O)[C@H](CCCCN)NC(=O)Cc2ccc(-c3ccccc3)cc2)C1 | > 100 µM |  |  |
| CC(=O)N[C@@H](CCCCN)C(=O)N[C@@H](CCCCN)C(=O)NCCCCNC(=N)N | 18.2 µM | inactive |  |
| N=C(N)NC1CCC(NC(=O)[C@H](CCCCN)NC(=O)[C@H](CCCCN)NC(=O)Cc2ccc(-c3ccccc3)cc2)CC1 (stereo partly drawn) | > 100 µM |  |  |
| N=C(N)NCC1CCN(C(=O)[C@H](CCCCN)NC(=O)[C@H](CCCCN)NC(=O)Cc2ccc(-c3ccccc3)cc2)CC1 | > 100 µM |  |  |
| N=C(N)NC[C@@H]1CCN(C(=O)[C@H](CCCCN)NC(=O)[C@H](CCCCN)NC(=O)Cc2ccc(-c3ccccc3)cc2)C1 | 20 µM |  |  |

Now from value to compound, other results behind:

| IC50 [1] | Activity [3] | SMILES | Ki [2] |
| --- | --- | --- | --- |
| 4.7 µM | inactive | N=C(N)NCCCCNC(=O)[C@H](CCCCN)NC(=O)[C@H](CCCCN)NC(=O)Cc1ccc(-c2ccccc2)cc1 | 2.05 µM |
| 61.2 µM |  | N=C(N)NC/C=C/CNC(=O)[C@H](CCCCN)NC(=O)[C@H](CCCCN)NC(=O)Cc1ccc(-c2ccccc2)cc1 |  |
| > 100 µM |  | N=C(N)NCCCCCNC(=O)[C@H](CCCCN)NC(=O)[C@H](CCCCN)NC(=O)Cc1ccc(-c2ccccc2)cc1 |  |
| > 100 µM |  | N=C(N)NCCNC(=O)[C@H](CCCCN)NC(=O)[C@H](CCCCN)NC(=O)Cc1ccc(-c2ccccc2)cc1 |  |
| > 100 µM |  | N=C(N)NCCCNC(=O)[C@H](CCCCN)NC(=O)[C@H](CCCCN)NC(=O)Cc1ccc(-c2ccccc2)cc1 |  |
